The record followed here is ChEMBL document CHEMBL4049452 (J Med Chem, 2017).

Series [1] addresses Glucagon-like peptide 1 receptor (Homo sapiens, UniProt P43220). The series is described as follows: Agonist activity at human GLP-1 receptor expressed in HEK293 cells assessed as cAMP accumulation after 30 mins by HTRF assay. Format: functional, cell-based. On the technique in general: Cyclic AMP is a second messenger, typically raised through Gs and lowered through Gi signalling.

A further series addresses Glucagon receptor (Homo sapiens, UniProt P47871). Nature of the series: Agonist activity at human glucagon receptor expressed in HEK293 cells assessed as cAMP accumulation after 30 mins by HTRF assay. Format: functional, cell-based.
Series [2] is described as follows: Tmax in C57/BL6 mouse at 1 mg/kg, sc by LC-MS/MS analysis. Format: ADME, organism-based. Particulars: in vivo. Put shortly:
(§1)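 Female C57/Bl6 mice given single 1 mg/kg sc dose; animals sacrificed and blood collected at 0.083, 0.25, 1, 2, 4, 8, 16 and 24 h. Plasma analysed by LC-MS/MS after protein precipitation; parameters from mean plasma concentrations by noncompartmental analysis.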

The nature of series [3]: Cmax in C57/BL6 mouse at 1 mg/kg, sc by LC-MS/MS analysis. The format is ADME, organism-based. The arrangement: dose 1 mg/kg, route subcutaneous. The conditions noted are these: in vivo. Put shortly:
as §1

Series [4] in a line: Half life in C57/BL6 mouse at 1 mg/kg, sc by LC-MS/MS analysis. Format: ADME, organism-based. Particulars: in vivo. The procedure, abridged:
as §1

Series [5] in a line: AUC in C57/BL6 mouse at 1 mg/kg, sc by LC-MS/MS analysis. Particulars: in vivo. The format is ADME, organism-based. Put shortly:
as §1

Glucagon-like peptide 1 receptor, sequence (P43220 whole entry): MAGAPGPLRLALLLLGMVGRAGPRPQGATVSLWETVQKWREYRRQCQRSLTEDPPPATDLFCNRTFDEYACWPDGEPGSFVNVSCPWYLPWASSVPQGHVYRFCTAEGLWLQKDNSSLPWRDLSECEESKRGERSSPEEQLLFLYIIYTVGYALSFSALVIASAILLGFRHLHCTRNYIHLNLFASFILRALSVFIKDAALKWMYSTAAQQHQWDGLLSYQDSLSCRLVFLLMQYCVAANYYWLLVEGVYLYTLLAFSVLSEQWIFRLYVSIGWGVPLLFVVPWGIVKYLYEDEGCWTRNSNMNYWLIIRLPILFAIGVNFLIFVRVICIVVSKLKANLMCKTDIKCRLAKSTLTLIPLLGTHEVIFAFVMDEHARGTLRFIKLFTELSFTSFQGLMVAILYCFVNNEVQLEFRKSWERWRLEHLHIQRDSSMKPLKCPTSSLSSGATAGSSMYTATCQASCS
Glucagon receptor, sequence (P47871 whole entry): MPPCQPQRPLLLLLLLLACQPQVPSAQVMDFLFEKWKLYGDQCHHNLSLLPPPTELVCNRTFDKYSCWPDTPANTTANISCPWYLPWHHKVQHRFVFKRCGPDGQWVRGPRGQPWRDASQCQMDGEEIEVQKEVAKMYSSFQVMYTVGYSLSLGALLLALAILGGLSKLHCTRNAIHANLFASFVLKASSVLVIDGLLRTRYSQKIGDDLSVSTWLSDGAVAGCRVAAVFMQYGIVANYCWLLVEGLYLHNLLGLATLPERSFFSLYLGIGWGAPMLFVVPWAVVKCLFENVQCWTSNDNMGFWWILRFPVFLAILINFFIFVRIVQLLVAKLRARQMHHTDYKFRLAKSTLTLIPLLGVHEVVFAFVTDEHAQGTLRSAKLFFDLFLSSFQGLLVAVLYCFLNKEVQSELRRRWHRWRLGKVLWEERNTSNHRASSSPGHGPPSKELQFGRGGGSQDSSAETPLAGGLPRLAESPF

The term EC50 denotes the midpoint of the concentration-response curve. In the case of H-HSQGTFTSDLSKQMDSRRAQDFIEWLKNGGPSS-NH2, the figures for the EC50 (in series [1]; on Glucagon receptor) were 0.0153 nM and 0.0089 nM, respectively.
On the same counts, the results for “H-HSQGTFTSDLSKQMDSRRAQDFIEWLKNGGPSSNNIA-NH2” are 0.0172 nM and 0.0156 nM.
On the same counts, the results for H-HSQGTFTSDLSKQMDSRRAQDFIEWLKNG-NH2 are 0.0082 nM and 0.0019 nM.
As for “H-HGEGTFTSDLSKQMDSRRAQDFVQWLKNGGPSSGAPPPS-NH2”, the EC50 in series [1] was found to be 0.0558 nM; on Glucagon receptor, 42000 nM.
On the same counts, the results for `CC[C@H](C)[C@H](NC(=O)[C@H](Cc1ccccc1)NC(=O)[C@H](CC(C)C)NC(=O)[C@H](CCCNC(=N)N)NC(=O)[C@@H](NC(=O)[C@H](CCCNC(=N)N)NC(=O)[C@H](CCCNC(=N)N)NC(=O)[C@H](CO)NC(=O)[C@H](CC(=O)O)NC(=O)[C@H](CCSC)NC(=O)[C@H](CCC(N)=O)NC(=O)[C@H](CCCCN)NC(=O)[C@H](CO)NC(=O)[C@H](CC(C)C)NC(=O)[C@H](CC(=O)O)NC(=O)[C@H](CO)NC(=O)[C@@H](NC(=O)[C@H](Cc1ccccc1)NC(=O)[C@@H](NC(=O)CNC(=O)[C@H](CCC(=O)O)NC(=O)CNC(=O)[C@@H](N)Cc1cnc[nH]1)[C@@H](C)O)[C@@H](C)O)C(C)C)C(=O)N[C@@H](CCC(=O)O)C(=O)N[C@@H](Cc1c[nH]c2ccccc12)C(=O)N[C@@H](CC(C)C)C(=O)N[C@@H](CCCCN)C(=O)N[C@@H](CC(N)=O)C(=O)NCC(=O)NCC(=O)N1CCC[C@H]1C(=O)N[C@@H](CO)C(=O)N[C@@H](CO)C(=O)NCC(=O)N[C@@H](C)C(=O)N1CCC[C@H]1C(=O)N1CCC[C@H]1C(=O)N1CCC[C@H]1C(=O)N[C@@H](CO)C(N)=O` are 0.0018 nM and 58000 nM.
The term Tmax denotes the time at which the peak concentration occurs. In general, Cmax refers to the maximum level reached in the sampled fluid or tissue. One may read the half-life as the time in which the quantity being followed falls by half. Low readings indicate fast loss, high ones slow loss. In general, AUC refers to the area under the concentration-time curve, a measure of exposure. The low end stands for less exposure, the high end for more exposure. In the case of `CCCCCCCCCCCCCCCC(=O)N[C@@H](CCC(=O)NCCCC[C@H](NC(=O)[C@H](CO)NC(=O)[C@@H]1CCCN1C(=O)[C@@H]1CCCN1C(=O)[C@@H]1CCCN1C(=O)[C@H](C)NC(=O)CNC(=O)[C@H](CO)NC(=O)[C@H](CO)NC(=O)[C@@H]1CCCN1C(=O)CNC(=O)CNC(=O)[C@H](CC(N)=O)NC(=O)[C@H](CCCCN)NC(=O)[C@H](CC(C)C)NC(=O)[C@H](Cc1c[nH]c2ccccc12)NC(=O)[C@H](CCC(=O)O)NC(=O)[C@@H](NC(=O)[C@H](Cc1ccccc1)NC(=O)[C@H](CC(=O)O)NC(=O)[C@H](CCC(N)=O)NC(=O)[C@H](C)NC(=O)[C@H](CCCNC(=N)N)NC(=O)[C@H](CCCNC(=N)N)NC(=O)[C@H](CO)NC(=O)[C@H](CC(=O)O)NC(=O)[C@H](CCSC)NC(=O)[C@H](CCC(N)=O)NC(=O)[C@H](CCCCN)NC(=O)[C@H](CO)NC(=O)[C@H](CC(C)C)NC(=O)[C@H](CC(=O)O)NC(=O)[C@H](CO)NC(=O)[C@@H](NC(=O)[C@H](Cc1ccccc1)NC(=O)[C@@H](NC(=O)CNC(=O)[C@H](CCC(N)=O)NC(=O)[C@H](CO)NC(=O)[C@@H](N)Cc1cnc[nH]1)[C@@H](C)O)[C@H](C)O)[C@@H](C)CC)C(N)=O)C(N)=O`, the Tmax in series [2] was determined as 2 h. In series [3], the Cmax was 3450 ng/mL. Also, in series [4], the half-life is 2.2 h. For the same compound, the area under the curve (AUC) in series [5] is 17000 ng·h/mL. Besides, the EC50 in series [1] worked out at 0.0052 nM; on Glucagon receptor, 0.0062 nM.
For the compound “H-HGEGTFTSDLSKQMDSRRAQDFVEWLKNGGPSSGAPPPS-NH2”, the results for the EC50 (in series [1]; at Glucagon receptor) were 0.0222 nM and 10000 nM, respectively.
For the compound “H-HSEGTFTSDLSKQMDSRRAQDFIEWLKNGGPSSGAPPPS-NH2”, on Glucagon receptor, the EC50 amounted to 170 nM.
For the compound `CC[C@H](C)[C@H](NC(=O)[C@H](Cc1ccccc1)NC(=O)[C@H](CC(C)C)NC(=O)[C@H](CCCNC(=N)N)NC(=O)[C@@H](NC(=O)[C@H](C)NC(=O)[C@H](CCC(=O)O)NC(=O)[C@H](CCC(=O)O)NC(=O)[C@H](CCC(=O)O)NC(=O)[C@H](CCSC)NC(=O)[C@H](CCC(N)=O)NC(=O)[C@H](CCCCN)NC(=O)[C@H](CO)NC(=O)[C@H](CC(C)C)NC(=O)[C@H](CC(=O)O)NC(=O)[C@H](CO)NC(=O)[C@@H](NC(=O)[C@H](Cc1ccccc1)NC(=O)[C@@H](NC(=O)CNC(=O)[C@H](CCC(=O)O)NC(=O)CNC(=O)[C@@H](N)Cc1cnc[nH]1)[C@@H](C)O)[C@@H](C)O)C(C)C)C(=O)N[C@@H](CCC(=O)O)C(=O)N[C@@H](Cc1c[nH]c2ccccc12)C(=O)N[C@@H](CC(C)C)C(=O)N[C@@H](CCSC)C(=O)N[C@@H](CC(N)=O)C(=O)N[C@H](C(=O)N[C@@H](CCCCN)C(=O)N[C@@H](CCCNC(=N)N)C(=O)N[C@@H](CC(N)=O)C(=O)N[C@@H](CCCNC(=N)N)C(=O)NCC(=O)N[C@@H](C)C(=O)N1CCC[C@H]1C(=O)N1CCC[C@H]1C(=O)N1CCC[C@H]1C(=O)N[C@@H](CO)C(N)=O)[C@@H](C)O`, the EC50 in series [1] was 0.0012 nM; at Glucagon receptor it was greater than 100000 nM.
The corresponding values for `CCCCCCCCCCCCCCCC(=O)N[C@@H](CCC(=O)NCCCC[C@H](NC(=O)[C@@H]1CCCN1C(=O)[C@@H]1CCCN1C(=O)[C@@H]1CCCN1C(=O)[C@H](C)NC(=O)CNC(=O)[C@H](CO)NC(=O)[C@H](CO)NC(=O)[C@@H]1CCCN1C(=O)CNC(=O)CNC(=O)[C@H](CC(N)=O)NC(=O)[C@H](CCCCN)NC(=O)[C@H](CC(C)C)NC(=O)[C@H](Cc1c[nH]c2ccccc12)NC(=O)[C@H](CCC(=O)O)NC(=O)[C@@H](NC(=O)[C@H](Cc1ccccc1)NC(=O)[C@H](CC(=O)O)NC(=O)[C@H](CCC(N)=O)NC(=O)[C@H](C)NC(=O)[C@H](CCCNC(=N)N)NC(=O)[C@H](CCCNC(=N)N)NC(=O)[C@H](CO)NC(=O)[C@H](CC(=O)O)NC(=O)[C@H](CCSC)NC(=O)[C@H](CCC(N)=O)NC(=O)[C@H](CCCCN)NC(=O)[C@H](CO)NC(=O)[C@H](CC(C)C)NC(=O)[C@H](CC(=O)O)NC(=O)[C@H](CO)NC(=O)[C@@H](NC(=O)[C@H](Cc1ccccc1)NC(=O)[C@@H](NC(=O)CNC(=O)[C@H](CCC(N)=O)NC(=O)[C@H](CO)NC(=O)[C@@H](N)Cc1cnc[nH]1)[C@@H](C)O)[C@@H](C)O)[C@@H](C)CC)C(N)=O)C(N)=O` are 0.0058 nM and 0.0063 nM.
“H-HSQGTFTSDLSKQMEEEAVRLFIEWLMNTKRNRGAPPPS-NH2”: the EC50 was determined as 0.0022 nM in series [1] and 1.24 nM on Glucagon receptor.
